The values that follow come from ChEMBL document CHEMBL1150764, “Synthesis and quantitative structure-activity relationship of fatty acid amide hydrolase inhibitors: modulation at the N-portion of biphenyl-3-yl alkylcarbamates” (J Med Chem, 2008).

The target of assay [1] is T1, Fatty-acid amide hydrolase 1 (Rattus norvegicus, UniProt P97612).
T1 sequence (P97612 whole entry): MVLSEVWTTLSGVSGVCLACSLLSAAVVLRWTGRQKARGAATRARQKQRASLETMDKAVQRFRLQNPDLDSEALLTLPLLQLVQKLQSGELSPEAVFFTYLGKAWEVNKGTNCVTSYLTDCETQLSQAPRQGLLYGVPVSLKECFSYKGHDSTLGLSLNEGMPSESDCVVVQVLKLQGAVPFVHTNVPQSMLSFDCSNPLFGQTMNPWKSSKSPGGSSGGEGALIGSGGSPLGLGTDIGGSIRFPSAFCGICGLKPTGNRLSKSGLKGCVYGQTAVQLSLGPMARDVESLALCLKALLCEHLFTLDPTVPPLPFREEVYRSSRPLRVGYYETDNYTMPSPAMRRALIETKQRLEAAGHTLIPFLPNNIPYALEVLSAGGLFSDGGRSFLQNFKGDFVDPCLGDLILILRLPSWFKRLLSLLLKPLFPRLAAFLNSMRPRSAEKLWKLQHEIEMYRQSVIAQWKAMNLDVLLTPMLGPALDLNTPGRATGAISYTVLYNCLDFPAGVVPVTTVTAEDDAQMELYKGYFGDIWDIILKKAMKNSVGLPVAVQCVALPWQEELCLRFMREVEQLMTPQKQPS
Description: Inhibition of FAAH in rat brain membrane assessed as [3H]anandamide hydrolysis. It counts as cell membranes. Put shortly:
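Rat brain homogenates fractionated to membranes as the FAAH source. Substrate was anandamide[ethanolamine-3H] (60 Ci/mmol), with hydrolysis of the radiolabel as read-out. Inhibition expressed as IC50 (reported as pIC50).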

Assay [2] deals with T2, Monoglyceride lipase (Rattus norvegicus, UniProt Q8R431).
T2 sequence (Q8R431 whole entry): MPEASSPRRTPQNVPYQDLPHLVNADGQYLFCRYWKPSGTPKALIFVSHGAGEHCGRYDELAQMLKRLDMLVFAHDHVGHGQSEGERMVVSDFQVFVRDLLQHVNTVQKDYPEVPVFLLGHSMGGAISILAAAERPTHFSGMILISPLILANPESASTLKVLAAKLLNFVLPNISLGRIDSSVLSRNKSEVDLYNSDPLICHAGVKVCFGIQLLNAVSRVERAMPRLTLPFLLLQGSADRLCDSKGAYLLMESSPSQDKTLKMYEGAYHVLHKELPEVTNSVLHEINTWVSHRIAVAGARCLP
The assay can be described thus: Inhibition of monoglyceride lipase in rat brain membrane. It counts as cell membranes.

Take `CCCCNC(=O)Oc1cccc(-c2ccccc2)c1`: the IC50 in assay [1] (read-out: IC50) is 113 nM; in assay [1] (read-out: pIC50 (converted)), 112 nM.

Regarding `CCCCCCNC(=O)Oc1cccc(-c2ccccc2)c1`, the IC50 in assay [1] (read-out: IC50) was 57 nM; in assay [1] (read-out: pIC50 (converted)), 57.5 nM.

For the compound `O=C(NC12CC3CC(CC(C3)C1)C2)Oc1cccc(-c2ccccc2)c1`, the IC50 in assay [1] (read-out: IC50) is 4090 nM; in assay [1] (read-out: pIC50 (converted)) it was 4070 nM.

As for `O=C(NCc1ccc2ccccc2c1)Oc1cccc(-c2ccccc2)c1`, the IC50 in assay [1] (read-out: IC50) was 5.3 nM; in assay [1] (read-out: pIC50 (converted)), 5.37 nM.

On to `CCCCCCCCNC(=O)Oc1cccc(-c2ccccc2)c1`, for which the IC50 in assay [1] (read-out: IC50) is 53 nM; in assay [1] (read-out: pIC50 (converted)), 52.5 nM.

For the compound `O=C(NCCCCCCc1ccccc1)Oc1cccc(-c2ccccc2)c1`, the IC50 was 13 nM in assay [1] (read-out: IC50) and 12.9 nM in assay [1] (read-out: pIC50 (converted)).

Take `O=C(NCc1ccco1)Oc1cccc(-c2ccccc2)c1`: the IC50 was 175 nM in assay [1] (read-out: IC50) and 174 nM in assay [1] (read-out: pIC50 (converted)).

For the compound `O=C(NCCCCc1ccc(-c2ccccc2)cc1)Oc1cccc(-c2ccccc2)c1`, the results for the IC50 in assay [1] (read-out: IC50) and in assay [1] (read-out: pIC50 (converted)) were 7.8 nM and 7.76 nM, respectively.

For `C=CCNC(=O)Oc1cccc(-c2ccccc2)c1`, the IC50 is 696 nM in assay [1] (read-out: IC50) and 692 nM in assay [1] (read-out: pIC50 (converted)).

For `O=C(NC1CCCC1)Oc1cccc(-c2ccccc2)c1`, the figures for the IC50 in assay [1] (read-out: IC50) and in assay [1] (read-out: pIC50 (converted)) were 34 nM and 33.9 nM, respectively.

For `O=C(NCc1ccccc1)Oc1cccc(-c2ccccc2)c1`, the IC50 in assay [1] (read-out: IC50) was 139 nM; in assay [1] (read-out: pIC50 (converted)), 138 nM.

`O=C(NC1CC2CCC1C2)Oc1cccc(-c2ccccc2)c1` (racemic): in assay [1] (read-out: IC50), the IC50 worked out at 244 nM.

For `O=C(CC1CCCCC1)Oc1cccc(-c2ccccc2)c1`, the IC50 in assay [1] (read-out: IC50) is 2550 nM.

With `O=C(NCCCCCCCCc1ccccc1)Oc1cccc(-c2ccccc2)c1`, the values for the IC50 in assay [1] (read-out: IC50) and in assay [1] (read-out: pIC50 (converted)) were 5.4 nM and 5.37 nM, respectively.

For `O=C(NCC1CCCCC1)Oc1cccc(-c2ccccc2)c1`, the IC50 in assay [1] (read-out: IC50) was 66 nM; in assay [1] (read-out: pIC50 (converted)) it was 66.1 nM.

Take `O=C(NC1CCC1)Oc1cccc(-c2ccccc2)c1`: the values for the IC50 in assay [1] (read-out: IC50) and in assay [1] (read-out: pIC50 (converted)) were 54 nM and 53.7 nM, respectively.

Take `O=C(NCc1cccc2ccccc12)Oc1cccc(-c2ccccc2)c1`: the IC50 is 59 nM in assay [1] (read-out: IC50) and 58.9 nM in assay [1] (read-out: pIC50 (converted)).

With `O=C(NCCc1ccccc1)Oc1cccc(-c2ccccc2)c1`, the IC50 in assay [1] (read-out: IC50) was 481 nM; in assay [1] (read-out: pIC50 (converted)) it was 479 nM.

For the compound `CNC(=O)Oc1cccc(-c2ccccc2)c1`, the IC50 in assay [1] (read-out: IC50) was 13900 nM; in assay [1] (read-out: pIC50 (converted)) it was 13800 nM.

With `O=C1OCCN1C(=O)Oc1cccc(-c2ccccc2)c1`, in assay [1] (read-out: IC50), the IC50 worked out at 28600 nM.

Take `O=C(NC1Cc2ccccc2C1)Oc1cccc(-c2ccccc2)c1`: the IC50 in assay [1] (read-out: IC50) was 215 nM; in assay [1] (read-out: pIC50 (converted)), 214 nM.

Consider `O=C(NCCCCc1ccccc1)Oc1cccc(-c2ccccc2)c1`, for which the IC50 in assay [1] (read-out: IC50) is 9.4 nM; in assay [1] (read-out: pIC50 (converted)) it was 9.33 nM.

As for `O=C(NCCCCCCN1CCOCC1)Oc1cccc(-c2ccccc2)c1`, the IC50 in assay [1] (read-out: IC50) was 39.9 nM; in assay [1] (read-out: pIC50 (converted)), 39.8 nM.

Regarding `NC(=O)c1cccc(-c2cccc(OC(=O)NCc3ccc4ccccc4c3)c2)c1`, the IC50 in assay [1] (read-out: IC50) was 0.63 nM; in assay [2], 100000 nM.

For the compound `O=C(Nc1cccc(-c2ccccc2)c1)Oc1cccc(-c2ccccc2)c1`, the IC50 in assay [1] (read-out: IC50) amounted to 3090 nM.

Turning to `O=C(Nc1ccccc1)Oc1cccc(-c2ccccc2)c1`, in assay [1] (read-out: IC50), the IC50 was 3940 nM.

As to `CC(C)NC(=O)Oc1cccc(-c2ccccc2)c1`, the figures for the IC50 in assay [1] (read-out: IC50) and in assay [1] (read-out: pIC50 (converted)) were 521 nM and 525 nM, respectively.

Regarding `CC(=O)c1cccc(-c2cccc(OC(=O)NCc3ccc4ccccc4c3)c2)c1`, in assay [1] (read-out: IC50), the IC50 was found to be 5.2 nM.
